Activity, EC50 and log10CCID50 data for two compounds are collected here from ChEMBL document CHEMBL1154414, “In vitro and in vivo activities of T-705 against arenavirus and bunyavirus infections” (Antimicrob Agents Chemother, 2007).

Test [1] relates to Pichinde virus. Put plainly: Antiviral activity against Pichinde virus An 4763 infected Syrian golden hamster assessed as animals with detectable virus level in serum at 50 mg/kg, po twice daily for 7 days administered 72 hrs post viral-challenge measured on day 7 of viral infection. It counts as functional. The gist of the method: (§1)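 Hamsters (groups of 15, placebo 25-30) were dosed orally by gavage twice daily (drug suspended in 0.4% CMC) after bilateral intraperitoneal challenge with 65 PFU. Five per group were killed on day 7. Liver homogenate or serum was serially diluted onto triplicate B-SC-1 wells, CPE was read at 6-8 days, and the 50% endpoint was taken. Range was 2.8-9.5 log10 CCID50/0.1 g or 0.1 ml, with undetectable assigned <2.8.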

Test [2] has as its system Punta Toro virus. In words: Antiviral activity against Punta Toro virus Adames assessed as inhibition of virus-induced visual cytopathic effect after 3 to 5 days. The class given is functional, organism-based. The gist of the method:
(§2)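 Virus in medium with 2% FBS was used at the CCID50 that gave maximal CPE. Half-log drug dilutions (DMSO stock, ≤1% DMSO at the top concentration) were added at infection. EC50 was derived by regression analysis.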

In test [3] the test system is Pichinde virus. Put plainly: Antiviral activity against Pichinde virus An 4763 infected Syrian golden hamster assessed as inhibition of liver damage at 40 mg/kg, po twice daily for 7 days administered 4 hrs before viral-challenge measured on day 7 of viral infection. The class given is functional, organism-based. On the set-up: dose 40 mg/kg. The essentials: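 Hamsters were challenged intraperitoneally (bilateral, 65 PFU) and dosed twice daily by oral gavage in 0.4% CMC. On day 7, five animals per group were sacrificed. Livers were scored 0-4 for hepatic icterus (0 normal, 4 maximal yellow coloration), and serum ALT was measured by kinetic assay.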

In test [4] the test system is Punta Toro virus. In words: Antiviral activity against 500 PFU Punta Toro virus Adames infected C57BL/6 mouse assessed as mean viral titer per 0.1 g of liver at 10 mg/kg, po twice daily administered 24 hrs post viral challenge measured on day 3 of viral infection. The class given is functional. The gist of the method:
(§3)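 Mice were infected subcutaneously with PTV and dosed by oral gavage twice daily; 5 per group (10 placebo) were killed on day 3 or 4. Liver homogenate or serum was serially diluted onto triplicate LLC-MK2 monolayers, and CPE was read 6–8 days later. 50% endpoints gave log10 CCID50 per 0.1 g liver or 0.1 ml serum. Detection range was 2.8–9.5; undetectable samples were assigned <2.8.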

In test [5] the test system is Pichinde virus. Put plainly: Antiviral activity against Pichinde virus An 4763 infected Syrian golden hamster assessed as mean serum ALT levels at 40 mg/kg, po twice daily for 7 days administered 4 hrs before viral-challenge measured on day 7 of viral infection. It counts as functional. The gist of the method:
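Hamsters were challenged intraperitoneally (bilateral, 65 PFU) and given twice-daily oral gavage doses (0.4% CMC vehicle). Five per group were sacrificed on day 7 and serum was collected. Serum ALT activity was measured by kinetic assay. Three sham-infected animals set the baselines.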

For test [6], the system named is Punta Toro virus. In words: Antiviral activity against 5000 PFU Punta Toro virus Adames infected C57BL/6 mouse assessed as mean day of death at 10 mg/kg, po twice daily for 5 days administered 24 hrs post viral challenge. The class given is functional. The essentials:
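PTV was inoculated subcutaneously into mice in groups of 15 (25–30 placebo). Dosing was by oral gavage twice daily for 5–7 days, with T-705 suspended in 0.4% CMC and ribavirin in saline. Remaining animals were observed 21–28 days for survival and day of death. Test doses had first been checked for tolerance in uninfected animals.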

Test [7] has as its system Punta Toro virus. In words: Antiviral activity against 500 PFU Punta Toro virus Adames infected C57BL/6 mouse assessed as mean serum ALT levels at 10 mg/kg, po twice daily administered 24 hrs post viral challenge measured on day 3 of viral infection. The class given is functional. The essentials: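 Subcutaneous PTV infection was followed by oral gavage twice daily with drug suspended in 0.4% CMC. Serum was collected from 5 sacrificed mice per group (10 placebo) on day 3 or 4. ALT activity was measured by kinetic assay, and sham-infected mice set the baselines.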

The subject of test [8] is Punta Toro virus. Put plainly: Antiviral activity against 50 PFU Punta Toro virus Adames infected C57BL/6 mouse assessed as mean viral titer per 0.1 mL of serum at 10 mg/kg, po twice daily administered 24 hrs post viral challenge measured on day 3 of viral infection. It counts as functional. The gist of the method: (§4)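 Mice were infected subcutaneously with PTV and dosed by oral gavage twice daily with drug in 0.4% CMC. Five per group (10 placebo) were sacrificed on day 3 or 4. Serially diluted liver homogenate or serum went into triplicate LLC-MK2 wells, and CPE 50% endpoints were read at 6–8 days. The range was 2.8–9.5 log10 CCID50/0.1 g or 0.1 ml, with undetectable samples set to 2.8 and saturated samples to 9.5.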

Test [9] has as its system Sandfly fever Naples virus. In words: Antiviral activity against Sandfly fever Naples virus assessed as inhibition of virus-induced visual cytopathic effect after 3 to 5 days. The class given is functional, organism-based. The gist of the method:
as §2

For test [10], the system named is Punta Toro virus. In words: Antiviral activity against 5000 PFU Punta Toro virus Adames infected C57BL/6 mouse assessed as animals with detectable virus level in liver at 10 mg/kg, po twice daily administered 24 hrs post viral challenge measured on day 3 of viral infection. It counts as functional. The gist of the method:
as §3

For test [11], the system named is Pichinde virus. Put plainly: Antiviral activity against Pichinde virus An 4763 infected Syrian golden hamster assessed as animals with detectable virus level in liver at 20 mg/kg, po twice daily for 7 days administered 24 hrs post viral-challenge measured on day 7 of viral infection. The class given is functional. The essentials:
as §1

In test [12] the test system is Punta Toro virus. Put plainly: Antiviral activity against 50 PFU Punta Toro virus Adames infected C57BL/6 mouse assessed as mean viral titer per 0.1 mL of serum at 30 mg/kg, po twice daily administered 24 hrs post viral challenge measured on day 3 of viral infection. It counts as functional. The gist of the method: as §4
The subject of test [13] is Pichinde virus. In words: Antiviral activity against Pichinde virus An 4763 infected Syrian golden hamster assessed as mean viral titer per 0.1 g of liver at 40 mg/kg, po twice daily for 7 days administered 4 hrs before viral-challenge measured on day 7 of viral infection. It counts as functional. The gist of the method:
as §1

In test [14] the test system is Pichinde virus. Put plainly: Antiviral activity against Pichinde virus An 4763 infected Syrian golden hamster assessed as mean day of death at 50 mg/kg, po twice daily for 7 days administered 24 hrs post viral-challenge. It counts as functional. The essentials: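 Groups of 15 hamsters (placebo 25-30) were challenged intraperitoneally (bilateral, 65 PFU) and dosed twice daily by oral gavage in 0.4% CMC for 5 to 7 days.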

The test system of test [15] is Punta Toro virus. Put plainly: Antiviral activity against 500 PFU Punta Toro virus Adames infected C57BL/6 mouse assessed as animals with detectable virus level in serum at 10 mg/kg, po twice daily administered 24 hrs post viral challenge measured on day 3 of viral infection. It counts as functional. The gist of the method: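 T-705 was suspended in 0.4% carboxymethylcellulose and given by oral gavage twice daily. Mice were infected subcutaneously with PTV. Five mice per group (10 placebo) were sacrificed on day 3 or 4. Liver homogenate or serum was serially diluted onto triplicate LLC-MK2 monolayers, and CPE was read at 6–8 days. The detection limit was 2.8 log10 CCID50 per 0.1 g liver or 0.1 ml serum.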

In test [16] the test system is Pichinde virus. Put plainly: Antiviral activity against Pichinde virus An 4763 infected Syrian golden hamster assessed as mean viral titer per 0.1 g of liver at 20 mg/kg, po twice daily for 7 days administered 72 hrs post viral-challenge measured on day 7 of viral infection. It counts as functional. The essentials:
as §1

In test [17] the test system is Punta Toro virus. In words: Antiviral activity against 500 PFU Punta Toro virus Adames infected C57BL/6 mouse assessed as mean serum ALT levels at 30 mg/kg, po twice daily administered 24 hrs post viral challenge measured on day 3 of viral infection. It counts as functional. The gist of the method:
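C57BL/6 mice received subcutaneous PTV, then oral gavage twice daily for 5–7 days. T-705 was given in 0.4% CMC and ribavirin in saline. Five mice per group (10 placebo) were killed on day 3 or 4, and serum was collected. ALT activity was measured by kinetic assay. Three sham-infected mice set baselines.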

pEC50: −log10 of the molar value. The source made the active and inactive calls. No cut-off for these calls is given here.

Turning to `NC(=O)c1nc(F)cnc1O` [FAVIPIRAVIR], the Activity in test [1] amounted to 100%; in test [5], 30 IU/L; in [6], 4.4 days; in [7], 3302 IU/L; in [10] it was 20%; in test [11], 100%. The Activity is more than 21 days in test [14], 100% in test [15] and 900 IU/L in test [17]. The pEC50 in test [2] is 3.72; in test [9] it was 3.94. Besides, the result in test [3] was Active. The log10CCID50 is reported as less than 2.8 in [4]; 6.9 in test [8]; less than 4.4 in test [12]; less than 3.2 in test [13]; more than 8.6 in test [16].

As for `NC(=O)c1ncn([C@@H]2O[C@H](CO)[C@@H](O)[C@H]2O)n1` [RIBAVIRIN], the Activity in test [1] turned out to be 100%; in [5], 30 IU/L; in test [6] it was 4 days; in test [7], 2150 IU/L; in test [10], 0%; in test [11] it was 100%. In addition, the Activity in [14] is more than 21 days; in [15], 100%; in test [17], 450 IU/L. Moreover, the pEC50 is 3.76 in test [2] and 4.05 in [9]. In [3], the outcome was Active. The log10CCID50 was less than 2.9 in test [4]; less than 4.9 in [8]; 6.1 in test [12]; less than 3.2 in test [13]; 6.8 in test [16].
